Measurements as given in ChEMBL document CHEMBL4396900, “Extending Cross Metathesis To Identify Selective HDAC Inhibitors: Synthesis, Biological Activities, and Modeling” (ACS Med Chem Lett, 2019).
Active and inactive are the calls of the source. The rule behind the calls is not given here.

Tests used:
A549 = assay: cells; assay type: functional, cell-based; settings: Homo sapiens, A549, 72 h
cells [1] = assay type: functional, cell-based; settings: Homo sapiens, 72 h
cells [2] = assay type: functional, cell-based; settings: Homo sapiens, 72 h; remark: listed apart in the source
cells [3] = assay type: functional, cell-based; settings: Homo sapiens, 72 h; remark: listed apart in the source
Histone deacetylase 9 = Histone deacetylase 9 (Homo sapiens, UniProt Q9UKV0); assay: Inhibition of human recombinant HDAC9 using fluorogenic HDAC substrate class 2a measured after 30 mins by fluorimetry assay
Sequence of Histone deacetylase 9 (Q9UKV0 whole entry): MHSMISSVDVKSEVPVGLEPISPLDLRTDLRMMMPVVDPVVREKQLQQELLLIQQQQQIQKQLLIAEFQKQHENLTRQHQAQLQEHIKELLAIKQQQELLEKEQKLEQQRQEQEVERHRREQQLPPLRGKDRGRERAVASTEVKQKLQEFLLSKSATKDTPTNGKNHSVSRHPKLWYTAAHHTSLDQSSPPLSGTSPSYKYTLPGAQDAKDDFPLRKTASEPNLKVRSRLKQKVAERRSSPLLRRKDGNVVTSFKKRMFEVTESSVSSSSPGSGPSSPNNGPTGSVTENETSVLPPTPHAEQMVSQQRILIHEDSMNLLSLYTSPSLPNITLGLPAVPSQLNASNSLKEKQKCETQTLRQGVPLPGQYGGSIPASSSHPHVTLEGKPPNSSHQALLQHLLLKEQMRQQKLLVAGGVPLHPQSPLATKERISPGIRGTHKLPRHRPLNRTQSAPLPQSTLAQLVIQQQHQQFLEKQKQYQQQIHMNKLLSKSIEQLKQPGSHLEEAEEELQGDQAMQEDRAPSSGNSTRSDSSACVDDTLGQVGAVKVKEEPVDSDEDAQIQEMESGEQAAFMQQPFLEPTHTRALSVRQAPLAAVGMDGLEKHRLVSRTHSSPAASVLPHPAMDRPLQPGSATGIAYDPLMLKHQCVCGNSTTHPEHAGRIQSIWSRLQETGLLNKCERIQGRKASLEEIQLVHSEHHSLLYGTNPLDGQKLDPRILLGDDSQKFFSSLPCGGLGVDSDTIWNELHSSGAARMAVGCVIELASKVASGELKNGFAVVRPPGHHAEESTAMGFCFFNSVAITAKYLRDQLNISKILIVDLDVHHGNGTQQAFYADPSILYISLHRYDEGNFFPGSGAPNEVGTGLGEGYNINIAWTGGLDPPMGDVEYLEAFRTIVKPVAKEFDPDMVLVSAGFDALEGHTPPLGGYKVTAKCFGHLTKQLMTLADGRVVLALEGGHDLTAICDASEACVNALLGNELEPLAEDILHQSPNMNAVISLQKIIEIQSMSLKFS

[4] = molecular target: T1, Protein deacetylase HDAC6 (Homo sapiens) (UniProt Q9UBN7); assay: Inhibition of human recombinant HDAC6 at 10 uM using fluorogenic HDAC substrate measured after 30 mins by fluorimetry assay relative to control
T1 sequence (whole entry): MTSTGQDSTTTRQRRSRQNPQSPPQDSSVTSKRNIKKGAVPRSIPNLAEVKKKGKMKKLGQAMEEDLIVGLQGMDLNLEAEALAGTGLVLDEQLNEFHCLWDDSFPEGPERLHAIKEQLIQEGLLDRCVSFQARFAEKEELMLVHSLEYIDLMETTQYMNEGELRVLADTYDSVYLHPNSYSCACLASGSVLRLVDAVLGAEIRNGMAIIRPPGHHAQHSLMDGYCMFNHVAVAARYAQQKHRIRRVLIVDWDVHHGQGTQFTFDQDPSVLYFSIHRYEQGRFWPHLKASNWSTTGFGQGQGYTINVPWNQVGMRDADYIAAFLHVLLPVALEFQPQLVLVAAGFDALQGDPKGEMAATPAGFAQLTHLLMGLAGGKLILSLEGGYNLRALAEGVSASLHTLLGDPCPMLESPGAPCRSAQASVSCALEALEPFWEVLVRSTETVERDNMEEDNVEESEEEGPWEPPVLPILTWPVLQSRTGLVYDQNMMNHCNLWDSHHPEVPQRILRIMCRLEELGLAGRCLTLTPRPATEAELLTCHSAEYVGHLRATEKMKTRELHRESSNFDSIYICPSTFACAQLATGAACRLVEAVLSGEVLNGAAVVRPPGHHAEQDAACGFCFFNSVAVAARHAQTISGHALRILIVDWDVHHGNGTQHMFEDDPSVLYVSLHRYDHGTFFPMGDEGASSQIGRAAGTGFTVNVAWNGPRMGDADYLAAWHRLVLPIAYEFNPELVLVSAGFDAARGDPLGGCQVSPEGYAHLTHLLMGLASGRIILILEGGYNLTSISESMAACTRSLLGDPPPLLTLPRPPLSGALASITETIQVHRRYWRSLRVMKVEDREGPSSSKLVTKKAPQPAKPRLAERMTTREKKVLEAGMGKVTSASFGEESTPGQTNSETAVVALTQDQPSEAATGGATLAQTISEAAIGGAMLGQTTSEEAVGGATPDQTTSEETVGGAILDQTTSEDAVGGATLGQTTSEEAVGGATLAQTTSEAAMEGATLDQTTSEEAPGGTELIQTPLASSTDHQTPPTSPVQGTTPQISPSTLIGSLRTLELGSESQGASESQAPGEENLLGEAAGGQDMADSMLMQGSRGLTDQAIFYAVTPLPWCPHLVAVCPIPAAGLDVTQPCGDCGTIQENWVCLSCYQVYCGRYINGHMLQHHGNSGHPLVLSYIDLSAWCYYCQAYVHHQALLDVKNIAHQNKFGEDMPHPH

Homo sapiens [5] = organism: Homo sapiens; assay: Selectivity ratio of IC50 for human recombinant HDAC2 to IC50 for human recombinant HDAC6
Histone deacetylase 4 [6] = molecular target: T2, Histone deacetylase 4 (Homo sapiens, UniProt P56524); assay: Inhibition of human recombinant HDAC4 at 10 uM using fluorogenic HDAC substrate class 2a measured after 30 mins by fluorimetry assay relative to control
T2 sequence (P56524 whole entry): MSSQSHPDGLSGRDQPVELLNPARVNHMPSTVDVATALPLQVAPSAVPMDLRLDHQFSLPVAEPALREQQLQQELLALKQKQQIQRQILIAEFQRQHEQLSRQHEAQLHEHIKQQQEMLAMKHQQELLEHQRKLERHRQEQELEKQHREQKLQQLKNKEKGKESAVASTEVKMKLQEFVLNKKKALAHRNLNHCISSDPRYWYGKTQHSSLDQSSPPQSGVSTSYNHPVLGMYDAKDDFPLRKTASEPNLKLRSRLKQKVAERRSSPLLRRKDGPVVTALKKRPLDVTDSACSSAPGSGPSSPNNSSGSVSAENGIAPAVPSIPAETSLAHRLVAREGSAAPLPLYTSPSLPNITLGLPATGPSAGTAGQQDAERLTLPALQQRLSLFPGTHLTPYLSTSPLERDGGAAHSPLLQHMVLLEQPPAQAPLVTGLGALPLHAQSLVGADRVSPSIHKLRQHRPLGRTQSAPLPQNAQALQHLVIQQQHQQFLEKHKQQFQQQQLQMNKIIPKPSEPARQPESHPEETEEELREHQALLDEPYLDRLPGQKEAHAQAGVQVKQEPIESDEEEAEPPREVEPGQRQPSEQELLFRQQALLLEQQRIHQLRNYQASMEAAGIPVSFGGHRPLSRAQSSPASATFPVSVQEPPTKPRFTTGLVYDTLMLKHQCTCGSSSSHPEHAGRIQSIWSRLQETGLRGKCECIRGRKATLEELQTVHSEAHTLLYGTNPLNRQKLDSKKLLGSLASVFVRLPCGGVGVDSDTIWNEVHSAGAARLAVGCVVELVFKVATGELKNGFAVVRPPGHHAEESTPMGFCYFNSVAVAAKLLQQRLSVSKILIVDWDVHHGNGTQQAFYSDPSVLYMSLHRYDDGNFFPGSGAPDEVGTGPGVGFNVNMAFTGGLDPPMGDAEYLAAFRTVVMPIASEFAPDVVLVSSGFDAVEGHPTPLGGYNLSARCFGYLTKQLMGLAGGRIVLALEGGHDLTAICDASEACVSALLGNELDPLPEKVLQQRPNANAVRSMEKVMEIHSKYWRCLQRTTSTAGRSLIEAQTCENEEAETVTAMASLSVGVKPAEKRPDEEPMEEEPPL

[7] = molecular target: NAD-dependent protein deacetylase sirtuin-1 (Homo sapiens) (UniProt Q96EB6); assay: Inhibition of human recombinant sirtuin 1 at 10 uM using fluorogenic HDAC substrate measured after 20 mins by fluorimetry assay relative to control
Histone deacetylase 3 [8] = molecular target: T3, Histone deacetylase 3 (Homo sapiens, UniProt O15379); assay: Inhibition of human recombinant HDAC3 at 10 uM using fluorogenic HDAC substrate measured after 10 mins by fluorimetry assay relative to control
T3 sequence (O15379 whole entry): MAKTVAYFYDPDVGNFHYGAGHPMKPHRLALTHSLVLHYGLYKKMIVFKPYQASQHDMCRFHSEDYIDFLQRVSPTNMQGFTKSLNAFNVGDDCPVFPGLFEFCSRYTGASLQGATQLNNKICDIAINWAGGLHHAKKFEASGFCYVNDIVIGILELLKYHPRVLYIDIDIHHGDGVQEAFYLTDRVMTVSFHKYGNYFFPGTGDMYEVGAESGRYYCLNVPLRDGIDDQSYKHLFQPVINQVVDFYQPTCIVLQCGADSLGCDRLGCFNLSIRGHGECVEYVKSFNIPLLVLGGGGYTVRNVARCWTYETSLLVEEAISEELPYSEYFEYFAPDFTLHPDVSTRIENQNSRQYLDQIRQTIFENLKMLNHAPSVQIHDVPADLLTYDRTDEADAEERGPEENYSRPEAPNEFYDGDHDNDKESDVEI

[9] = molecular target: Protein deacetylase HDAC6 (Homo sapiens, UniProt Q9UBN7); assay: Inhibition of human recombinant HDAC6 using fluorogenic HDAC substrate measured after 30 mins by fluorimetry assay
Histone deacetylase 5 [10] = molecular target: T4, Histone deacetylase 5 (Homo sapiens, UniProt Q9UQL6); assay: Inhibition of human recombinant HDAC5 at 10 uM using fluorogenic HDAC substrate class 2a measured after 30 mins by fluorimetry assay relative to control
T4 sequence (Q9UQL6 whole entry): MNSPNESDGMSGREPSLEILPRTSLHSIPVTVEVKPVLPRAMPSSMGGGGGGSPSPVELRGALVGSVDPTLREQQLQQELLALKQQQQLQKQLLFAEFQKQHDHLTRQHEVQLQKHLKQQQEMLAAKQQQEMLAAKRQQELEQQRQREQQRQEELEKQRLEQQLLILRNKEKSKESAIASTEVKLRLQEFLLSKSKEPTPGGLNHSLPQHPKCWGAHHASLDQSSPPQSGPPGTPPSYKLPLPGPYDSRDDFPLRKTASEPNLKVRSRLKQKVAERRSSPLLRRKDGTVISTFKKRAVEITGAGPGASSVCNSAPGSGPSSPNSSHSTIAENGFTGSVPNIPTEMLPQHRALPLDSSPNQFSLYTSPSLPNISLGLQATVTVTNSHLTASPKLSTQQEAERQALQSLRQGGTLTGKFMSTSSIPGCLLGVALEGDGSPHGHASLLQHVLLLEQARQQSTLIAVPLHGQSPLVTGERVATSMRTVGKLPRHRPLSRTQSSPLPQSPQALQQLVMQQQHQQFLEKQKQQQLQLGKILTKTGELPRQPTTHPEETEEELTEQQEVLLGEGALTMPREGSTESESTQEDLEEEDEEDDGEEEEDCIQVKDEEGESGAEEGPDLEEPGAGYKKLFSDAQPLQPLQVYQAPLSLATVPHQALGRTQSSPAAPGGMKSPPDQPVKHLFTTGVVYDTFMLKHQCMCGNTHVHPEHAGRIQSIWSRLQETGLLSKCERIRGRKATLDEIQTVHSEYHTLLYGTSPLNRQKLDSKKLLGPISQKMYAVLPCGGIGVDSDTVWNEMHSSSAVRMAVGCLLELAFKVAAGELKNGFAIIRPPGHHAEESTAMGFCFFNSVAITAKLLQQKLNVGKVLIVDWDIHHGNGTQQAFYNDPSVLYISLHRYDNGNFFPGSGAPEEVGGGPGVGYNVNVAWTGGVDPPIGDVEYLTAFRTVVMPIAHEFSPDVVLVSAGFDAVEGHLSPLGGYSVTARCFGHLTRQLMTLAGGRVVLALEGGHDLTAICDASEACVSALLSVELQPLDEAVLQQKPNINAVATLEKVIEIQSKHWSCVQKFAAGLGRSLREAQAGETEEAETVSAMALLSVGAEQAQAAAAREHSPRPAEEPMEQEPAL

Histone deacetylase 7 = Histone deacetylase 7 (Homo sapiens, UniProt Q8WUI4); assay: Inhibition of human recombinant HDAC7 using fluorogenic HDAC substrate class 2a measured after 45 mins by fluorimetry assay
Histone deacetylase 2 [11] = molecular target: T5, Histone deacetylase 2 (Homo sapiens, UniProt Q92769); assay: Inhibition of human recombinant HDAC2 at 10 uM using fluorogenic HDAC substrate measured after 15 mins by fluorimetry assay relative to control
T5 sequence (Q92769 whole entry): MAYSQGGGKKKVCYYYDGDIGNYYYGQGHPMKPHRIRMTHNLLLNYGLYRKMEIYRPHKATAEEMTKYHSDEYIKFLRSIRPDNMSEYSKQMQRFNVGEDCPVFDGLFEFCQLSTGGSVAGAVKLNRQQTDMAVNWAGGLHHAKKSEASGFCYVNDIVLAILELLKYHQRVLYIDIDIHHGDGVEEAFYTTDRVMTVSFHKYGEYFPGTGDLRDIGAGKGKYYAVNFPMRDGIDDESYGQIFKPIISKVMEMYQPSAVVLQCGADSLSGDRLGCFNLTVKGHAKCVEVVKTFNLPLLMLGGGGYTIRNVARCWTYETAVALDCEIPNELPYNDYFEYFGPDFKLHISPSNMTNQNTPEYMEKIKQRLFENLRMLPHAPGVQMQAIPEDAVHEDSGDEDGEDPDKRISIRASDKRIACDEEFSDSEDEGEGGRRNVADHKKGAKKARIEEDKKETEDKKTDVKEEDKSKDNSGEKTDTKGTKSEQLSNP

[12] = molecular target: T1, Protein deacetylase HDAC6 (Homo sapiens); assay: Inhibition of HDAC6 in human Meso163 cells assessed as increase in histone H3 acetylation at 20 uM measured after 6 to 20 hrs by Western blot analysis; assay type: cell-based
Procedure, shortened: (§1)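 Meso 163 mesothelioma and A549 lung adenocarcinoma cells exposed to agent for 6 or 20 h; histone H3 and alpha-tubulin acetylation analysed by western blot with molecular-weight markers.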

Histone deacetylase 8 = Histone deacetylase 8 (Homo sapiens, UniProt Q9BY41); assay: Inhibition of human recombinant HDAC8 using fluorogenic HDAC substrate measured after 60 mins by fluorimetry assay
Sequence of Histone deacetylase 8 (Q9BY41 whole entry): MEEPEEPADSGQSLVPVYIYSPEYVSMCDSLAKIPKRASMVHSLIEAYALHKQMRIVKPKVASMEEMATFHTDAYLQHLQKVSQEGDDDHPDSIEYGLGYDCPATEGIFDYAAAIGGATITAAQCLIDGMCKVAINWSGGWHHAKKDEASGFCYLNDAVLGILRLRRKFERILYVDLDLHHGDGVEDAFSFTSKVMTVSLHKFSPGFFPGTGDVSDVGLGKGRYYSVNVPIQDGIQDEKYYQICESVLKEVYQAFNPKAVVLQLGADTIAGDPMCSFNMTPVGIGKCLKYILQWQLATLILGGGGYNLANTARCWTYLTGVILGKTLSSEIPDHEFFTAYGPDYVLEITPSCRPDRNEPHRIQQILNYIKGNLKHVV

[13] = molecular target: Polyamine deacetylase HDAC10 (Homo sapiens, UniProt Q969S8); assay: Inhibition of human recombinant HDAC10 using fluorogenic HDAC substrate measured after 45 mins by fluorimetry assay
[14] = molecular target: T1, Protein deacetylase HDAC6 (Homo sapiens); assay: Inhibition of HDAC6 in human A549 cells assessed as upregulation of E-cadherin mRNA expression at 20 uM after 24 hrs by RT-Sybr green PCR analysis; assay type: cell-based
Procedure, shortened: (§2)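 Meso 163 and A549 cells treated for 24 h; E-cadherin, Sema-3F and p21 mRNA quantified by real-time PCR; means ± S.E.M. of four independent experiments.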

Histone deacetylase 1 [15] = molecular target: T6, Histone deacetylase 1 (Homo sapiens, UniProt Q13547); assay: Inhibition of human recombinant HDAC1 at 10 uM using fluorogenic HDAC substrate measured after 15 mins by fluorimetry assay relative to control
T6 sequence (Q13547 whole entry): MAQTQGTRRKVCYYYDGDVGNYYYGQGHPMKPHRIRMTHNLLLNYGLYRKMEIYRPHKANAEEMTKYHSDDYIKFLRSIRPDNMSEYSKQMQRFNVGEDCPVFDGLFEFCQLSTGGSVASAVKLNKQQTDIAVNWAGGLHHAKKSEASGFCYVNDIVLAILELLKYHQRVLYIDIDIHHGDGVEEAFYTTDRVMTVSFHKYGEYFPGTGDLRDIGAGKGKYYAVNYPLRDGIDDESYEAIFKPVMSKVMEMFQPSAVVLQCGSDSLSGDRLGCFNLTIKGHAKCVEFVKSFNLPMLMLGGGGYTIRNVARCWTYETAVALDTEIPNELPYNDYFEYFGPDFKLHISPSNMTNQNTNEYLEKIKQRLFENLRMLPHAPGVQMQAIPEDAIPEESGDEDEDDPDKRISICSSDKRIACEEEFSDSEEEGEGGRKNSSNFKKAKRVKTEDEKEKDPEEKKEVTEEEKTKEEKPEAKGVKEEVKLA

Histone deacetylase 5 [16] = molecular target: T4, Histone deacetylase 5; assay: Inhibition of human recombinant HDAC5 using fluorogenic HDAC substrate class 2a measured after 30 mins by fluorimetry assay
[17] = molecular target: Polyamine deacetylase HDAC10 (Homo sapiens) (UniProt Q969S8); assay: Inhibition of human recombinant HDAC10 at 10 uM using fluorogenic HDAC substrate measured after 45 mins by fluorimetry assay relative to control
Histone deacetylase 4 [18] = molecular target: T2, Histone deacetylase 4; assay: Inhibition of human recombinant HDAC4 using fluorogenic HDAC substrate class 2a measured after 30 mins by fluorimetry assay
[19] = molecular target: T1, Protein deacetylase HDAC6 (Homo sapiens); assay: Inhibition of HDAC6 in human Meso163 cells assessed as increase in alpha tubulin acetylation at 20 uM measured after 6 to 20 hrs by Western blot analysis; assay type: cell-based
Procedure, shortened: as §1

Histone deacetylase 3 [20] = molecular target: T3, Histone deacetylase 3
[21] = molecular target: T1, Protein deacetylase HDAC6 (Homo sapiens); assay: Inhibition of HDAC6 in human Meso163 cells assessed as upregulation of semaphorin 3F mRNA expression at 20 uM after 24 hrs by RT-Sybr green PCR analysis; assay type: cell-based
Procedure, shortened: as §2

Histone deacetylase 2 [22] = molecular target: T5, Histone deacetylase 2; assay: Inhibition of human recombinant HDAC2 using fluorogenic HDAC substrate measured after 15 mins by fluorimetry assay
[23] = molecular target: T1, Protein deacetylase HDAC6 (Homo sapiens); assay: Inhibition of HDAC6 in human Meso163 cells assessed as upregulation of p21 mRNA expression at 20 uM after 24 hrs by RT-Sybr green PCR analysis; assay type: cell-based
Procedure, shortened: as §2

[24] = molecular target: T1, Protein deacetylase HDAC6 (Homo sapiens); assay: Inhibition of HDAC6 in human A549 cells assessed as increase in alpha tubulin acetylation at 20 uM measured after 6 to 20 hrs by Western blot analysis; assay type: cell-based
Procedure, shortened: as §1

[25] = molecular target: T1, Protein deacetylase HDAC6 (Homo sapiens); assay: Inhibition of HDAC6 in human A549 cells assessed as increase in histone H3 acetylation at 20 uM measured after 6 to 20 hrs by Western blot analysis; assay type: cell-based
Procedure, shortened: as §1

Histone deacetylase = assay type: cell-based, Homo sapiens
Homo sapiens [26] = organism: Homo sapiens; assay: Selectivity ratio of IC50 for human recombinant HDAC3 to IC50 for human recombinant HDAC6
Homo sapiens [27] = organism: Homo sapiens; assay: Selectivity ratio of IC50 for human recombinant HDAC8 to IC50 for human recombinant HDAC6
[28] = molecular target: T1, Protein deacetylase HDAC6 (Homo sapiens); assay: Inhibition of HDAC6 in human Meso163 cells assessed as upregulation of E-cadherin mRNA expression at 20 uM after 24 hrs by RT-Sybr green PCR analysis; assay type: cell-based
Procedure, shortened: as §2

Homo sapiens [29] = organism: Homo sapiens; assay: Selectivity ratio of IC50 for human recombinant HDAC11 to IC50 for human recombinant HDAC6
[30] = molecular target: Histone deacetylase 8 (Homo sapiens) (UniProt Q9BY41); assay: Inhibition of human recombinant HDAC8 at 10 uM using fluorogenic HDAC substrate measured after 60 mins by fluorimetry assay relative to control
Sequence of Histone deacetylase 8 (Homo sapiens) (Q9BY41 whole entry): as the sequence (Q9BY41 whole entry) above

[31] = molecular target: NAD-dependent protein deacetylase sirtuin-3, mitochondrial (Homo sapiens) (UniProt Q9NTG7); assay: Inhibition of human recombinant sirtuin 3 at 10 uM using fluoro-lysine sirtuin 2 deacetylase substrate measured after 45 mins by fluorimetry assay relative to control
Histone deacetylase 1 [32] = molecular target: T6, Histone deacetylase 1; assay: Inhibition of human recombinant HDAC1 using fluorogenic HDAC substrate measured after 15 mins by fluorimetry assay
Homo sapiens [33] = organism: Homo sapiens; assay: Selectivity ratio of IC50 for human recombinant HDAC1 to IC50 for human recombinant HDAC6
Histone deacetylase 11 = Histone deacetylase 11 (Homo sapiens, UniProt Q96DB2); assay: Inhibition of human recombinant HDAC11 using fluorogenic HDAC substrate class 2a measured after 30 mins by fluorimetry assay
Homo sapiens [34] = organism: Homo sapiens; assay: Selectivity ratio of IC50 for human recombinant HDAC10 to IC50 for human recombinant HDAC6
[35] = molecular target: Histone deacetylase 11 (Homo sapiens) (UniProt Q96DB2); assay: Inhibition of human recombinant HDAC11 at 10 uM using fluorogenic HDAC substrate class 2a measured after 30 mins by fluorimetry assay relative to control
[36] = molecular target: T1, Protein deacetylase HDAC6 (Homo sapiens); assay: Inhibition of HDAC6 in human A549 cells assessed as upregulation of semaphorin 3F mRNA expression at 20 uM after 24 hrs by RT-Sybr green PCR analysis; assay type: cell-based
Procedure, shortened: as §2

[37] = molecular target: T1, Protein deacetylase HDAC6 (Homo sapiens); assay: Inhibition of HDAC6 in human A549 cells assessed as upregulation of p21 mRNA expression at 20 uM after 24 hrs by RT-Sybr green PCR analysis; assay type: cell-based
Procedure, shortened: as §2

[38] = molecular target: NAD-dependent protein deacetylase sirtuin-2 (Homo sapiens, UniProt Q8IXJ6); assay: Inhibition of human recombinant sirtuin 2 using fluoro-lysine sirtuin 2 deacetylase substrate measured after 60 mins by fluorimetry assay

Work on CC(=O)Nc1ccc(C(=O)Nc2ccccc2N)cc1 [TACEDINALINE] yielded an IC50 (A549) of 16 µM, an IC50 (cells [1]) of 7.83 µM and an IC50 (cells [2]) of 15.8 µM. It also gave an IC50 (cells [3]) of 3.9 µM.

With COC(=O)c1ccc2ccccc2c1OCCCCCCCC(=O)NO the IC50 (Histone deacetylase 9) was “Not Active”, the inhibition [4] was 104% and the Ratio IC50 (Homo sapiens [5]) was 17 to 37. For the same compound, the inhibition (Histone deacetylase 4 [6]) was -4.8%, the inhibition [7] was -2.6% and the inhibition (Histone deacetylase 3 [8]) was 87.9%. For the same compound, the IC50 [9] was 0.095 µM, the inhibition (Histone deacetylase 5 [10]) was 2.8% and the IC50 (Histone deacetylase 7) was “Not Active”. For the same compound, the inhibition (Histone deacetylase 2 [11]) was 67.1%, the Activity [12] was “Active” and the IC50 (Histone deacetylase 8) was 1.6 µM. The IC50 [13] was 1.6 µM, the Activity [14] was “Active” and the inhibition (Histone deacetylase 1 [15]) was 84.7%. For the same compound, the IC50 (A549) was 62.4 µM, the IC50 (Histone deacetylase 5 [16]) was “Not Active” and the inhibition [17] was 82.3%. The IC50 (Histone deacetylase 4 [18]) was “Not Active”, the IC50 (cells [1]) was 15.6 µM and the Activity [19] was “Active”. The IC50 (Histone deacetylase 3 [20]) was 1 µM, the Activity [21] was “Active” and the IC50 (Histone deacetylase 2 [22]) was 3.4 µM. The Activity [23] was “Active”, the Activity [24] was “Active” and the Activity [25] was “Active”. It also gave an EC50 (Histone deacetylase) of 7.84 µM, a Ratio IC50 (Homo sapiens [26]) of 10 and an IC50 (cells [2]) of 15.9 µM. For the same compound, the Ratio IC50 (Homo sapiens [27]) was 17 to 37, the Activity [28] was “Active” and the Ratio IC50 (Homo sapiens [29]) was 17 to 37. The IC50 (cells [3]) was 15.7 µM, the inhibition [30] was 93.1% and the inhibition [31] was -8.2%. The IC50 (Histone deacetylase 1 [32]) was 3.5 µM, the Ratio IC50 (Homo sapiens [33]) was 17 to 37 and the IC50 (Histone deacetylase 11) was 6.6 µM. For the same compound, the Ratio IC50 (Homo sapiens [34]) was 17 to 37, the inhibition [35] was 57.2% and the Activity [36] was “Active”. For the same compound, the Activity [37] was “Active”.

COC(=O)c1ccc2ccccc2c1OCCCCCCCC(=O)Nc1ccccc1N showed an EC50 (Histone deacetylase) of 8.14 µM.

In the case of Cc1ccc(C(=O)Nc2ccc(S(=O)(=O)O)c3cc(S(=O)(=O)O)cc(S(=O)(=O)O)c23)cc1NC(=O)c1cccc(NC(=O)Nc2cccc(C(=O)Nc3cc(C(=O)Nc4ccc(S(=O)(=O)O)c5cc(S(=O)(=O)O)cc(S(=O)(=O)O)c45)ccc3C)c2)c1 [SURAMIN], the IC50 [38] is reported as 17 µM.
